The source of these data is ChEMBL document CHEMBL4732121, “Imidazo[1,2-a]quinoxalines for melanoma treatment with original mechanism of action” (Eur J Med Chem, 2021).

Calls of active or inactive are those of the source. The rule behind the calls is not given here.

The test system of data set [1] is A-375. Description: Antitumor activity against human A-375 cells xenografted in Balb/c nude mouse assessed as change in tumor stroma at 75 mg/kg, ip administered 3 times a week during first week and twice a week for next 2 weeks measured post last dose by trichrome staining based histopathological analysis. It is filed as functional, organism-based. The following applies: time 3.0 weeks. Put shortly: (§1)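 Balb/c nude mice given 10×10^6 A375 cells in PBS subcutaneously in the right flank under isoflurane. Groups of 6-12 allocated on Day 14 at 110-130 mm^3 mean tumor volume; dosed ip for three weeks. Drug in DMSO/Tween 80 (1:1) diluted with saline; vehicle DMSO/Tween 80/saline (1:1:8). Tumors fixed in buffered 3.7% formalin and read blind by a veterinary pathologist after mid-sagittal section.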
(Xenograft models place foreign cells or tissue in a host animal.)

For data set [2], the system named is A-375. Description: Antitumor activity against human A-375 cells xenografted in Balb/c nude mouse assessed as reduction in tumor weight at 25 mg/kg, ip administered 3 times a week for 3 weeks measured post last dose. It is filed as functional, organism-based. Put shortly:
as §1

Data set [3] relates to A-375. Nature of the data set: Antitumor activity against human A-375 cells xenografted in Balb/c nude mouse assessed as reduction in tumor weight at 75 mg/kg, ip administered 3 times a week during first week and twice a week for next 2 weeks measured post last dose. It is filed as functional, organism-based. The conditions noted are these: time 3.0 weeks. Put shortly: as §1

Data set [4] in a line: Toxicity in Balb/c nude mouse xenografted with human A-375 cells assessed as effect on spleen pathology at 75 mg/kg, ip administered 3 times a week during first week and twice a week for 2 week measured post last dose by pathological analysis. It is filed as organism-based. The conditions noted are these: in vivo, 504 h, time 3 weeks. Put shortly: (§2)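 Balb/c nude mice inoculated s.c. in right flank with 10×10^6 A375 cells in PBS under isoflurane; dosing started once mean tumor volume reached 110-130 mm3, groups allocated Day 14. IP dosing for three weeks; vehicle DMSO/Tween 80 (vol/vol) plus injectable saline (8 vol), solutions made daily. Body weight followed during treatment; gross pathology at study termination; n = 4 mice per group reported.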

The test system of data set [5] is A-375. Nature of the data set: Antitumor activity against human A-375 cells xenografted in Balb/c nude mouse assessed as change in tumor inflammation at 25 mg/kg, ip administered 3 times a week for 3 weeks measured post last dose by trichrome staining based histopathological analysis. It is filed as functional, organism-based. Put shortly: as §1
Data set [6] deals with A-375. Description: Antitumor activity against human A-375 cells xenografted in Balb/c nude mouse assessed as vascularization at 25 mg/kg, ip administered 3 times a week for 3 weeks measured post last dose by trichrome staining based histopathological analysis. It is filed as functional, organism-based. Put shortly:
as §1

The test system of data set [7] is A-375. Description: Antitumor activity against human A-375 cells xenografted in Balb/c nude mouse assessed as change in tumor stroma at 25 mg/kg, ip administered 3 times a week for 3 weeks measured post last dose by trichrome staining based histopathological analysis. It is filed as functional, organism-based. Put shortly:
as §1

A short description of data set [8]: Toxicity in Balb/c nude mouse xenografted with human A-375 cells assessed as effect on pancreas pathology at 75 mg/kg, ip administered 3 times a week during first week and twice a week for 2 week measured post last dose by pathological analysis. The conditions noted are these: in vivo, 504 h, time 3 weeks. It is filed as organism-based. Put shortly: as §2
Data set [9] relates to A-375. Description: Antitumor activity against human A-375 cells xenografted in Balb/c nude mouse assessed as reduction in mitotic index at 75 mg/kg, ip administered 3 times a week during first week and twice a week for next 2 weeks measured post last dose. It is filed as functional, organism-based. The following applies: time 3.0 weeks. Put shortly: as §1
Data set [10] can be described thus: Toxicity in Balb/c nude mouse xenografted with human A-375 cells assessed as effect on gut pathology at 75 mg/kg, ip administered 3 times a week during first week and twice a week for 2 week measured post last dose by pathological analysis. It is filed as organism-based. The following applies: in vivo, 504 h, time 3 weeks. Put shortly:
as §2

Data set [11] concerns A-375. Nature of the data set: Antitumor activity against human A-375 cells xenografted in Balb/c nude mouse assessed as change in tumor inflammation at 75 mg/kg, ip administered 3 times a week during first week and twice a week for next 2 weeks measured post last dose by trichrome staining based histopathological analysis. It is filed as functional, organism-based. The conditions noted are these: time 3.0 weeks. Put shortly: as §1

As to `CNc1nc2ccccc2n2c(-c3ccc(O)c(O)c3)cnc12`, the outcome in data set [1], in data set [5], in data set [6], in data set [7] and in data set [11] was inactive. For the same compound, the outcome in data set [2], in data set [3] and in data set [9] was Active. Also, the Activity entry in data set [4], in data set [8] and in data set [10] was “Toxic” each time.
